“And” between values parts separate entries of the source, which are not always exact repeats. Equal entries are not always repeated.
System: HEK-293T
Assay: Multiplex assay against HEK293T
Type: toxicity, cell-based
Details: human, number of replicates 2
In short: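 Live cells were stained at seeding with Hoechst33342, BioTracker Green Microtubule Cytoskeleton Dye, MitoTracker Red and Annexin V Alexa Fluor 680. Following compound addition, they were imaged on a CQ1 microscope at 37°C and 5% CO2 and gated by CellPathfinder machine learning into Hoechst high-intensity objects or normal cells, with normal cells split into healthy, pyknosed or fragmented nuclei and pyknosed cells into mitotic or apoptotic. Tubulin, mitochondrial-mass and membrane-permeability phenotypes are per cents of healthy-nucleus cells.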

[1] = 12 h, 1 µM, compound concentration 1 uM
[2] = 12 h, 10 µM, compound concentration 10 uM
[3] = 24 h, 1 µM, compound concentration 1 uM
[4] = 24 h, 10 µM, compound concentration 10 uM
[5] = 48 h, 1 µM, compound concentration 1 uM
[6] = 48 h, 10 µM, compound concentration 10 uM

Compound: Cc1ccc(C(=O)Nc2cc(N3CCN(C)CC3)cc(C(F)(F)F)c2)cc1-n1cc(-c2cnn(C)c2C)nn1.Cl
- Population Apoptotic (%) [1]: 57% and 65%
- Population Fragmented Nuclei (%) [1]: 4% and 5%
- Population Healthy Nuclei (%) [1]: 73% and 76%
- Population Hoechst High Intensity Objects (%) [1]: 11% and 9%
- Population Membrane Permeable-Phenotype (%) [1]: 5% and 4%
- Population Mitochondria Different-Phenotype (%) [1]: 26% and 20%
- Population Mitotic Cells (%) [1]: 42% and 35%
- Population Normal (%) [1]: 88% and 90%
- Population Pyknosed Nuclei (%) [1]: 22% and 17%
- Population Tubulin-Different-Phenotype (%) [1]: 74% and 71%
- Total Cell Count [1]: 510 and 505
- Population Apoptotic (%) [2]: 61% and 68%
- Population Fragmented Nuclei (%) [2]: 2% and 3%
- Population Healthy Nuclei (%) [2]: 81% and 82%
- Population Hoechst High Intensity Objects (%) [2]: 4% and 5%
- Population Membrane Permeable-Phenotype (%) [2]: 8% and 12%
- Population Mitochondria Different-Phenotype (%) [2]: 25% and 17%
- Population Mitotic Cells (%) [2]: 38% and 31%
- Population Normal (%) [2]: 95% and 94%
- Population Pyknosed Nuclei (%) [2]: 16% and 14%
- Population Tubulin-Different-Phenotype (%) [2]: 88% and 86%
- Total Cell Count [2]: 680 and 697
- Population Apoptotic (%) [3]: 70% and 51%
- Population Fragmented Nuclei (%) [3]: 8% and 10%
- Population Healthy Nuclei (%) [3]: 77% and 76%
- Population Hoechst High Intensity Objects (%) [3]: 10%
- Population Membrane Permeable-Phenotype (%) [3]: 3% and 2%
- Population Mitochondria Different-Phenotype (%) [3]: 16% and 9%
- Population Mitotic Cells (%) [3]: 29% and 48%
- Population Normal (%) [3]: 89%
- Population Pyknosed Nuclei (%) [3]: 14% and 12%
- Population Tubulin-Different-Phenotype (%) [3]: 57% and 53%
- Total Cell Count [3]: 759 and 691
- Population Apoptotic (%) [4]: 56% and 59%
- Population Fragmented Nuclei (%) [4]: 2% and 4%
- Population Healthy Nuclei (%) [4]: 83%
- Population Hoechst High Intensity Objects (%) [4]: 6% and 9%
- Population Membrane Permeable-Phenotype (%) [4]: 8% and 11%
- Population Mitochondria Different-Phenotype (%) [4]: 25% and 22%
- Population Mitotic Cells (%) [4]: 43% and 40%
- Population Normal (%) [4]: 93% and 90%
- Population Pyknosed Nuclei (%) [4]: 13% and 12%
- Population Tubulin-Different-Phenotype (%) [4]: 88% and 85%
- Total Cell Count [4]: 748 and 730
- Population Apoptotic (%) [5]: 35% and 32%
- Population Fragmented Nuclei (%) [5]: 13% and 11%
- Population Healthy Nuclei (%) [5]: 81% and 84%
- Population Hoechst High Intensity Objects (%) [5]: 10%
- Population Membrane Permeable-Phenotype (%) [5]: 9% and 6%
- Population Mitochondria Different-Phenotype (%) [5]: 1%
- Population Mitotic Cells (%) [5]: 64% and 67%
- Population Normal (%) [5]: 89%
- Population Pyknosed Nuclei (%) [5]: 5% and 4%
- Population Tubulin-Different-Phenotype (%) [5]: 23% and 35%
- Total Cell Count [5]: 1722 and 1279
- Population Apoptotic (%) [6]: 37% and 52%
- Population Fragmented Nuclei (%) [6]: 8%
- Population Healthy Nuclei (%) [6]: 83% and 86%
- Population Hoechst High Intensity Objects (%) [6]: 5% and 8%
- Population Membrane Permeable-Phenotype (%) [6]: 15% and 14%
- Population Mitochondria Different-Phenotype (%) [6]: 8%
- Population Mitotic Cells (%) [6]: 62% and 47%
- Population Normal (%) [6]: 94% and 91%
- Population Pyknosed Nuclei (%) [6]: 7% and 5%
- Population Tubulin-Different-Phenotype (%) [6]: 79%
- Total Cell Count [6]: 1207 and 1093

Compound: COc1cccc(Cn2cc(C(=O)Nc3ccc(C)c(S(=O)(=O)N4CCOCC4)c3)c(-c3ccc(C)cc3)n2)c1
- Population Apoptotic (%) [1]: 39% and 54%
- Population Fragmented Nuclei (%) [1]: 2%
- Population Healthy Nuclei (%) [1]: 81% and 84%
- Population Hoechst High Intensity Objects (%) [1]: 5% and 4%
- Population Membrane Permeable-Phenotype (%) [1]: 6% and 4%
- Population Mitochondria Different-Phenotype (%) [1]: 25% and 22%
- Population Mitotic Cells (%) [1]: 60% and 45%
- Population Normal (%) [1]: 94% and 95%
- Population Pyknosed Nuclei (%) [1]: 15% and 12%
- Population Tubulin-Different-Phenotype (%) [1]: 76%
- Total Cell Count [1]: 633 and 601
- Population Apoptotic (%) [2]: 35% and 56%
- Population Fragmented Nuclei (%) [2]: 1% and 3%
- Population Healthy Nuclei (%) [2]: 83%
- Population Hoechst High Intensity Objects (%) [2]: 6% and 7%
- Population Membrane Permeable-Phenotype (%) [2]: 21% and 19%
- Population Mitochondria Different-Phenotype (%) [2]: 24% and 26%
- Population Mitotic Cells (%) [2]: 64% and 43%
- Population Normal (%) [2]: 93% and 92%
- Population Pyknosed Nuclei (%) [2]: 14% and 13%
- Population Tubulin-Different-Phenotype (%) [2]: 84% and 87%
- Total Cell Count [2]: 611 and 568
- Population Apoptotic (%) [3]: 46% and 42%
- Population Fragmented Nuclei (%) [3]: 5% and 4%
- Population Healthy Nuclei (%) [3]: 84% and 87%
- Population Hoechst High Intensity Objects (%) [3]: 9% and 6%
- Population Membrane Permeable-Phenotype (%) [3]: 5% and 6%
- Population Mitochondria Different-Phenotype (%) [3]: 13% and 12%
- Population Mitotic Cells (%) [3]: 53% and 57%
- Population Normal (%) [3]: 90% and 93%
- Population Pyknosed Nuclei (%) [3]: 9% and 8%
- Population Tubulin-Different-Phenotype (%) [3]: 59%
- Total Cell Count [3]: 851 and 807
- Population Apoptotic (%) [4]: 34% and 50%
- Population Fragmented Nuclei (%) [4]: 3% and 2%
- Population Healthy Nuclei (%) [4]: 81% and 83%
- Population Hoechst High Intensity Objects (%) [4]: 8%
- Population Membrane Permeable-Phenotype (%) [4]: 19% and 22%
- Population Mitochondria Different-Phenotype (%) [4]: 21% and 22%
- Population Mitotic Cells (%) [4]: 65% and 50%
- Population Normal (%) [4]: 91%
- Population Pyknosed Nuclei (%) [4]: 15% and 13%
- Population Tubulin-Different-Phenotype (%) [4]: 90%
- Total Cell Count [4]: 684 and 610
- Population Apoptotic (%) [5]: 27% and 29%
- Population Fragmented Nuclei (%) [5]: 8%
- Population Healthy Nuclei (%) [5]: 87% and 85%
- Population Hoechst High Intensity Objects (%) [5]: 9%
- Population Membrane Permeable-Phenotype (%) [5]: 7%
- Population Mitochondria Different-Phenotype (%) [5]: 3% and 4%
- Population Mitotic Cells (%) [5]: 72% and 70%
- Population Normal (%) [5]: 90%
- Population Pyknosed Nuclei (%) [5]: 4% and 5%
- Population Tubulin-Different-Phenotype (%) [5]: 39% and 45%
- Total Cell Count [5]: 1564 and 1391
- Population Apoptotic (%) [6]: 23% and 62%
- Population Fragmented Nuclei (%) [6]: 5%
- Population Healthy Nuclei (%) [6]: 86% and 83%
- Population Hoechst High Intensity Objects (%) [6]: 9%
- Population Membrane Permeable-Phenotype (%) [6]: 26% and 27%
- Population Mitochondria Different-Phenotype (%) [6]: 13% and 12%
- Population Mitotic Cells (%) [6]: 76% and 37%
- Population Normal (%) [6]: 90%
- Population Pyknosed Nuclei (%) [6]: 7% and 10%
- Population Tubulin-Different-Phenotype (%) [6]: 87% and 91%
- Total Cell Count [6]: 752 and 689

Compound: CS(=O)(=O)c1ccc(C(=O)Nc2cccc(COc3ccc(Br)cc3CN3CCC[C@H](O)C3)c2)c(Cl)c1.O=CO
- Population Healthy Nuclei (%) [1]: 82%
- Population Mitotic Cells (%) [1]: 45% and 44%
- Total Cell Count [1]: 629 and 598
- Population Healthy Nuclei (%) [2]: 85% and 88%
- Population Mitotic Cells (%) [2]: 38% and 41%
- Total Cell Count [2]: 549 and 638
- Population Healthy Nuclei (%) [3]: 83% and 85%
- Population Mitotic Cells (%) [3]: 60% and 48%
- Total Cell Count [3]: 967 and 829
- Population Healthy Nuclei (%) [4]: 83% and 85%
- Population Mitotic Cells (%) [4]: 49% and 30%
- Total Cell Count [4]: 569 and 612
- Population Healthy Nuclei (%) [5]: 82% and 86%
- Population Mitotic Cells (%) [5]: 82% and 78%
- Total Cell Count [5]: 2080 and 1482
- Population Healthy Nuclei (%) [6]: 86% and 84%
- Population Mitotic Cells (%) [6]: 62% and 45%
- Total Cell Count [6]: 820 and 907
